{"data": "Assay results from different studies", "cell line": "HeLa", "effect on": "cell growth or viability", "note": "Protocols differ between the studies behind these lines."}
{"SMILES": "COc1ccc(OC)c(-c2c(C(=O)c3cc(OC)c(OC)c(OC)c3)sc3ccccc23)c1", "test": "MTT", "conditions": "72 h", "IC50": "> 10 µM"}
{"SMILES": "COC(=O)CN=c1scc(-c2ccccc2)n1-c1ccc(Cl)cc1", "test": "MTT", "conditions": "72 h", "IC50": "17 µM"}
{"SMILES": "COc1cccc(Oc2ccccc2NC(=O)CNC(=O)c2c(C)cc(C)cc2C)c1", "IC50": "6.5 µM"}
{"SMILES": "COC(=O)CN=c1scc(-c2ccccc2)n1-c1ccccc1[N+](=O)[O-]", "test": "MTT", "conditions": "72 h", "IC50": "6.02 µM"}
{"SMILES": "COc1ccc(-c2cc(=O)c3c(OC)cc(C)c(-c4c(C)cc(OC)c5c(=O)cc(-c6ccc(OC)cc6)oc45)c3o2)cc1", "test": "MTT", "conditions": "48 h", "IC50": "41.4 µM"}
{"SMILES": "Cc1ccc2c(Cl)cc(Cl)c(O)c2n1", "test": "MTT", "conditions": "48 h", "IC50": "> 100 µM"}
{"SMILES": "COc1cc(OC)c2c(=O)cc(-c3ccccc3Br)oc2c1-c1c(OC)cc(OC)c2c(=O)cc(-c3ccccc3Br)oc12", "test": "MTT", "conditions": "48 h", "IC50": "10.4 µM"}
{"SMILES": "COc1cccc(-c2cccc(NC(=O)CCc3cccc4c3B(O)OC4)c2)c1", "test": "ATP luminescence", "conditions": "72 h", "IC50": "1.05 µM"}
{"SMILES": "O=C(Cn1ccnc1[N+](=O)[O-])NCc1ccccc1", "IC50": "> 380 µM"}
{"SMILES": "O=C(Nc1cc(OCCN2CCCC2)c2ccccc2n1)c1cc(Cl)cc(C(=O)Nc2cc(OCCN3CCCC3)c3ccccc3n2)n1", "test": "ATP luminescence", "conditions": "72 h", "IC50": "4.7 µM"}
{"SMILES": "COc1cc(C)cc2oc(-c3ccc(Br)cc3)cc(=O)c12", "test": "MTT", "conditions": "48 h", "IC50": "> 100 µM"}
{"SMILES": "Cc1c(O)c(=O)ccn1-c1cccc(C(=O)O)c1", "test": "MTT", "conditions": "72 h", "IC50": "600 µM"}
{"SMILES": "CC1(C)CC[C@]2(C(=O)O)CC[C@]3(C)C(=CC[C@@H]4[C@@]5(C)CC[C@H](O)C(C)(C)[C@@H]5CC[C@]43C)[C@@H]2C1", "test": "MTT", "conditions": "48 h", "IC50": "34.8 µM"}
{"SMILES": "CC1NC(=O)C(C(=O)NC(C(=O)NC2C(=O)N3C2SC(C)(C)C3C(=O)O)c2ccccc2)=C1O (stereo not drawn)", "test": "ATP luminescence", "conditions": "48 h", "IC50": "106 µg/mL"}
{"SMILES": "COc1cc(C(=O)Nc2cc(OC)c3ccccc3n2)nc(C(=O)Nc2cc(OC)c3ccccc3n2)c1", "test": "ATP luminescence", "conditions": "72 h", "IC50": "> 40 µM"}
{"SMILES": "COc1cc(OC)c2c(=O)cc(-c3ccc(C(F)(F)F)cc3)oc2c1", "test": "MTT", "conditions": "48 h", "IC50": "> 100 µM"}
{"SMILES": "COC1=C2C[C@@H](C)C[C@H](OC)[C@H](O)[C@@H](C)/C=C(\\C)[C@H](OC(N)=O)[C@@H](OC)/C=C\\C=C(/C)C(=O)NC(=CC1=O)C2=O", "test": "MTT", "IC50": "0.651 µM"}
{"SMILES": "COc1ccc(-c2cc(=O)c3c(OC)cc(C)cc3o2)cc1", "test": "MTT", "conditions": "48 h", "IC50": "28.4 µM"}
{"SMILES": "COc1cc(OC)cc(C(=O)c2cc3c(-c4ccccc4)c(O)ccc3o2)c1", "IC50": "15 µM"}
{"SMILES": "c1ccc(-c2ccccn2)nc1", "test": "MTT", "conditions": "48 h", "IC50": "> 50 µM"}
{"SMILES": "COc1cc(C)cc2oc(-c3cccc(Br)c3)cc(=O)c12", "test": "MTT", "conditions": "48 h", "IC50": "32.9 µM"}
{"SMILES": "NCCOc1cc(C(=O)Nc2cc(OCCN3CCCC3)c3ccccc3n2)nc(C(=O)Nc2cc(OCCN3CCCC3)c3ccccc3n2)c1", "test": "ATP luminescence", "conditions": "72 h", "IC50": "0.3 µM"}
{"SMILES": "Cc1ccc(C#CC#Cc2ccc(C)cc2)cc1", "test": "MTT", "conditions": "24 h", "IC50": "70.5 µg/mL"}
{"SMILES": "CN(C)CCCOc1cc(NC(=O)c2cc(Cl)cc(C(=O)Nc3cc(OCCCN(C)C)c4ccccc4n3)n2)nc2ccccc12", "test": "ATP luminescence", "conditions": "72 h", "IC50": "1.6 µM"}
{"SMILES": "COc1c2c(cc3c1OCO3)[C@]13C=C[C@H](OC)C[C@H]1N(C2)C[C@H]3OC(=O)c1cccc(C)c1", "test": "WST-1", "conditions": "48 h", "IC50": "> 10 µM"}
{"SMILES": "COc1cc(C)c(-c2c(C)cc(OC)c3c(=O)cc(-c4ccccc4Br)oc23)c2oc(-c3ccccc3Br)cc(=O)c12", "test": "MTT", "conditions": "48 h", "IC50": "18.5 µM"}
{"SMILES": "NCCOc1cc(NC(=O)c2cccc(C(=O)Nc3cc(OCCN)c4ccccc4n3)n2)nc2ccccc12", "test": "ATP luminescence", "conditions": "72 h", "IC50": "1.2 µM"}
{"SMILES": "COc1ccc(-c2cc(=O)c3c(OC)cc(OC)c(-c4c(OC)cc(OC)c5c(=O)cc(-c6ccc(OC)cc6)oc45)c3o2)cc1", "test": "MTT", "conditions": "48 h", "IC50": "39.5 µM"}
{"SMILES": "CC1(C)SC2C(NC(=O)C(NC(=O)C3=C(O)C(Cc4ccccc4)NC3=O)c3ccccc3)C(=O)N2C1C(=O)O (stereo not drawn)", "test": "ATP luminescence", "conditions": "48 h", "IC50": "122 µg/mL"}
{"SMILES": "CC(=O)O[C@H](C)C(=O)CCCCCCC(=O)Nc1ccccc1", "test": "XTT", "IC50": "> 50 µM"}
{"SMILES": "CC1(C)SC2C(NC(=O)C(NC(=O)C3=C(O)C(Cc4ccc(O)cc4)NC3=O)c3ccccc3)C(=O)N2C1C(=O)O (stereo not drawn)", "test": "ATP luminescence", "conditions": "48 h", "IC50": "93.5 µg/mL"}
{"SMILES": "COc1cc(C#CC#Cc2cc(OC)cc(OC)c2)cc(OC)c1", "test": "MTT", "conditions": "24 h", "IC50": "4.51 µg/mL"}
{"SMILES": "CC1(C)S[C@@H]2[C@H](NC(=O)[C@H](N)c3ccccc3)C(=O)N2[C@H]1C(=O)O", "test": "ATP luminescence", "conditions": "48 h", "IC50": "72.7 µg/mL"}
{"SMILES": "Cc1c(O)c(=O)ccn1CCO", "test": "MTT", "conditions": "72 h", "IC50": "≥ 100 µM"}
{"SMILES": "COc1ccc(C(=O)O[C@@H]2CN3Cc4c(cc5c(c4OC)OCO5)[C@@]24C=C[C@H](OC)C[C@@H]34)cc1OC", "test": "WST-1", "conditions": "48 h", "IC50": "4.8 µM"}
{"SMILES": "O=C(CCc1cccc2c1B(O)OC2)Nc1ccc(-c2ccccc2)cc1", "test": "ATP luminescence", "conditions": "72 h", "IC50": "> 31.6 µM"}
{"SMILES": "COc1cc(OC)cc(C(=O)c2cc3c(-c4ccccc4)c(OC)ccc3o2)c1", "IC50": "> 50 µM"}
{"SMILES": "COc1cccc2c1C(=O)c1c(O)c3c(c(O)c1C2=O)C[C@@](O)(C(=O)CO)C[C@@H]3O[C@H]1C[C@H](N)[C@H](O)[C@H](C)O1", "test": "MTT", "conditions": "24 h", "IC50": "1.71 µg/mL"}
{"SMILES": "Oc1c(I)cc(Cl)c2cccnc12", "test": "MTT", "conditions": "48 h", "IC50": "70.2 µM"}
{"SMILES": "CC1(C)S[C@@H]2[C@H](NC(=O)C(C(=O)O)c3ccccc3)C(=O)N2[C@H]1C(=O)O (stereo partly drawn)", "test": "ATP luminescence", "conditions": "48 h", "IC50": "76.2 µg/mL"}
{"SMILES": "C#CCOc1cc(C(=O)Nc2cc(OCCCN)c3ccccc3n2)nc(C(=O)Nc2cc(OCCCN)c3ccccc3n2)c1", "test": "ATP luminescence", "conditions": "72 h", "IC50": "3.6 µM"}
{"SMILES": "COc1ccccc1C(=O)c1cc2c(-c3ccccc3)c(O)ccc2o1", "IC50": "24 µM"}
{"SMILES": "CC(C)C1NC(=O)C(C(=O)NC(C(=O)NC2C(=O)N3C2SC(C)(C)C3C(=O)O)c2ccccc2)=C1O (stereo not drawn)", "test": "ATP luminescence", "conditions": "48 h", "IC50": "59 µg/mL"}
{"SMILES": "Nc1ccc(C#CC#Cc2ccc(N)cc2)cc1", "test": "MTT", "conditions": "24 h", "IC50": "91.2 µg/mL"}
{"SMILES": "CC(=O)O[C@H](C)C(=O)CCCCC[C@@H]1NC(=O)[C@H]2CCCN2C(=O)[C@H](Cc2ccccc2)NC(=O)C(C)(C)NC1=O", "test": "XTT", "IC50": "0.119 µM"}
